Assay outcomes deposited in PubChem by several laboratories.
BB579 growth dn: growth inhibitors of yeast BB579 in restrictive medium, primary screen, yeast lifespan-shortening project, S. cerevisiae | inhibition, % at 10 µM | AID 804, 2007 | OD615, 48 h | actives 0.51% (n = 140,000);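 active = inhibition above a set limit, 3 SD over the mean compound inhibition, cut at about 44% in these data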
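Test system: DeaD yeast strain BB579 / Buffer or medium: restrictive glucose-based CSMM-D medium / Doses: single 10 µM dose / Schedule: 4 h cell preincubation, 48 h compound exposure, 30 °C humidified / Technique: culture absorbance at 615 nm / Controls: amphotericin B positive control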
RAM network inh: inhibitors of the yeast RAM network, primary screen, dse1pr::URA3 reporter, 5-FOA selection. S. cerevisiae dse1pr::URA3 reporter, 5-FOA growth OD615, 2 d; analog-sensitive cbk1-as2 kinase mutant strain. inhibition, % at 50 µM. actives 1.8% (n = 190,000). AID 868, 2007;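 active = inhibition above a set limit, 3 SD over mean compound inhibition, cut at about 8.4% in these data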;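 note: 0% = DMSO-only wells with no growth and 100% = 10 µM 1-NA-PP1 full growth; inhibition rescues growth on 5-FOA so higher OD means more RAM inhibition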
SDO1 yeast rescue: growth rescue of sdo1-depleted yeast, primary screen, S. cerevisiae, bone marrow failure model | S. cerevisiae sdo1-depleted JHY4D growth rescue, OD600 30 h; hits give high values; pdr5 snq2 efflux-pump mutant strain | z-score at 10 µM | actives 0.21% (n = 140,000) | AID 817, 2007;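 active = z-score above 3 at both the 24 hr and the 30 hr optical density reads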;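 note: z-score against mean and SD of all compound wells on the same plate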
Yeast lifespan up: compounds extending yeast replicative lifespan, primary screen, S. cerevisiae, OD615. S. cerevisiae growth with nicotinamide; deaD strain in restrictive glucose medium. inhibition of the nicotinamide effect, % at 10 µM. actives 0.68% (n = 130,000). AID 775, 2007;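 active = inhibition above a set limit, placed 3 SD over the median of all compounds, cut at about 26% in these data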;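 note: 0% = nicotinamide-treated wells and 100% = cells grown without nicotinamide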
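Material: Modified budding yeast, DeaD strain | Medium: Restrictive glucose medium | Probe or stimulus: 1.5 mM nicotinamide | Dosing: Single dose 10 µM compound, 0.25% DMSO | Times: 48 h at 30 °C | Technique: OD615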
* marks the source's active call; other numbers are inactive results; . = not tested or not shown. In the library only some 2.7% were active in any assay of this set; here they are far more common.

SMILES	BB579 growth dn	RAM network inh	SDO1 yeast rescue	Yeast lifespan up
COc1cc(/C=N/N2C(=O)CSC2=S)cc(Br)c1O	.	0	.	.
CCOC(=O)C1(Cc2ccccc2)CCN(Cc2cn(CC(=O)OC)c3ccccc23)CC1	.	-1	.	.
COc1ccc(S(=O)(=O)N2CCC(C(=O)Nc3ccc4c(c3)OCCO4)CC2)cc1OC	-34	11*	0.63	-5
COc1ccc(C2CC23N=C(c2ccccc2)OC3=O)cc1 (stereo not drawn)	-14	0	-0.57	45*
CCCCNC(=O)/C(C#N)=C/c1ccc2c(c1)OCCO2	13	-1	0.77	0
COc1ccc(-c2nnc3sc(CCN4C(=O)c5ccccc5C4=O)nn23)cc1	-6	9.4*	-1.1	-3
O=C(CSc1nc2cc(Cl)ccc2c(=O)n1Cc1ccco1)Nc1ccc(S(=O)(=O)N2CCOCC2)cc1	-44	9.1*	-0.07	3
CCCCc1ccc(NC(=S)Nc2ccc(Nc3ccc(OC)cc3)cc2)cc1	56*	7	-1.4	-5
Cc1cccc(NC(=O)N2CCC(NC(=O)c3ccccc3C)CC2)c1	1	9.6*	0.29	-3
O=C(NCc1ccccc1)C1=C[C@H](c2csc3ccccc23)C[C@H](OCCCCO)O1	.	11*	.	.
CCCc1nc(NCc2ccco2)c(C#N)c2c1COC(C)(C)C2	-48	2	1	-1
CCOc1cc(/C=C2\C(=O)N(c3cccc(C(F)(F)F)c3)C(=O)c3ccccc32)ccc1O	-25	3	-0.67	10
CCCNC(=O)c1c[nH]c2ccc(S(=O)(=O)N(C)c3ccc(OCC)cc3)cc2c1=O	3	4	0.77	-4
[N-]=[N+]=CC(=O)C(Cc1ccccc1)N1C(=O)c2ccccc2C1=O (stereo not drawn)	-12	2	-0.37	34*
Cc1ccn(-c2n[nH]c(C)c2[N+](=O)[O-])n1	.	-1	.	.
CCOc1cc(/C=N/N=C(N)N)ccc1OCc1ccc(Cl)cc1	-34	9.8*	-1.6	-4
O=C(/C=C/c1cn(-c2ccccc2)nc1-c1ccccc1)Nc1ccc(C(=O)O)cc1	.	8.9*	.	.
Cc1nn(-c2ccccc2)c2sc(C(=O)O)cc12	50*	0	0.16	-26
CCOc1cc(C2/C(=C(/O)c3ccc(OC(C)C)cc3)C(=O)C(=O)N2CCCOC)ccc1O (stereo not drawn)	-71	8.5*	0.5	-15
CCN1CCN(C(=O)C2CCN(C(=O)c3cc4sccc4n3CC)CC2)CC1	-2	0	0.78	-20
NNC(=O)c1cccc(COc2cccc(Br)c2)c1	-8	0	-0.66	-20
COc1ccc(-c2cnnn2-c2ccc(NC(=O)c3ccc(S(=O)(=O)N4CCCCC4)cc3)cc2)cc1	-37	9.8*	1	-5
COc1ccc([N+](=O)[O-])cc1NC(=O)CC1SC(=Nc2cccc(C)c2C)N(/N=C/c2cccc(OC)c2OC)C1=O (stereo not drawn)	.	10*	.	.
CCn1c(SCC(=O)Nc2oc(-c3ccccc3)c(-c3ccccc3)c2C#N)nnc1-c1ccco1	-26	8.8*	-0.54	-13
COc1ccc(C(=O)Nc2ccc(S(=O)(=O)N3CCCCC3)cc2)cc1	-27	2	0	-24
SMILES	BB579 growth dn	RAM network inh	SDO1 yeast rescue	Yeast lifespan up
Cn1c(Sc2ccc(Br)cc2)c(C=O)c2ccccc21	-31	10*	-0.8	-7
Cn1nc(-c2ccc(OCC(N)=O)cc2)c2ccccc2c1=O	-33	1	0.35	-5
Brc1cc2c(cc1Cn1c(-c3cncs3)nc3ccccc31)OCO2	-45	10*	0.43	23
CC(=O)NCCNC(=O)c1ccc(CSc2ccc(Cl)cc2)cc1	.	2	.	.
CCN(CC)S(=O)(=O)c1cccc(C(=O)Nc2cccc(C)c2)c1	11	0	-1.1	-7
Cc1cccc(N2CCN(C(=O)Cn3cccc3)CC2)c1C	1	1	0.11	-7
O=C(Nc1nnc(CCS(=O)(=O)c2ccc3ccccc3c2)s1)c1ccc([N+](=O)[O-])cc1	-28	8.4*	1.3	5
O=Nc1c(O)n(Cc2ccc(Cl)c(Cl)c2)c2ccccc12	87*	1	-2.5	-34
O=C(Oc1ccc(=O)n(-c2ccccc2)n1)c1ccccc1	-52	-1	0.09	36*
Cc1cccc(OCCCC(=O)Nc2ccc3c(c2)OCO3)c1	-38	1	1.1	-27
Cc1cc(C(C)(C)C)cc(S(=O)(=O)Nc2ccc(O)c(C(=O)O)c2)c1C	-14	0	0.37	-4
O=C(NCc1ccccc1)C(=O)NCC1OCCN1C(=O)c1cccs1 (stereo not drawn)	3	0	0.05	-3
O=C(NC(=S)Nc1cccc(Cl)c1N1CCCCC1)c1cccs1	-21	9.4*	-1.2	3
CC(C)Cc1cc(C(=O)Nc2sc3c(c2C#N)CCC3)no1	-7	10*	0.16	3
Nc1c(Cl)ncnc1N/N=C/c1ccccn1	96*	0	-0.07	-13
COC(=O)C1=C(C(=O)OC)C(c2cc(Br)ccc2O)c2sc(=O)[nH]c2S1 (stereo not drawn)	-16	1	-0.8	61*
C=CCSc1nc(N)c(C(=O)Nc2ccccc2OC)cc1C(=O)Nc1ccccc1	-57	0	-1.3	-3
CCC1CCCCN1S(=O)(=O)c1ccc(S(=O)(=O)N(Cc2ccccn2)CC2CCCO2)cc1 (stereo not drawn)	-19	1	-0.47	5
COc1ccc2c3c(cccc13)C(=O)N(O)C2=O	-26	2	-0.56	58*
NNC(=O)c1cccc(COc2ccc(Br)cc2)c1	78*	0	-1.5	-8
CCn1c2ccccc2c2nc3ccccc3nc21	34	4	-1.4	-15
OC(COC(c1ccc(F)cc1)c1ccc(F)cc1)CN1CCc2ccccc2C1 (stereo not drawn)	1	1	0.05	4
CC(=O)Nc1cccc(NC(=O)c2cc(-c3cccnc3)nc3ccc(Cl)cc23)c1	.	9.3*	.	.
COC(=O)CN(c1ccc(F)cc1)S(=O)(=O)c1ccccc1	-5	-1	0.47	-6
CCOc1ccc(NC(=O)CSCc2cnn(-c3ccccc3)c2-n2cccc2)cc1	-60	10*	-1.2	1
Cc1ccc(S(=O)(=O)n2nc(C)cc2C)cc1	-30	0	0.6	-7
Cc1cc(S(=O)(=O)NCc2ccccc2)ccc1OCC(=O)Nc1cccc([N+](=O)[O-])c1	-11	11*	-0.61	-1
O=C(COc1ccc(Cl)cc1)N(Cc1ccccc1)c1ccccn1	-25	-1	-0.33	7
